Data set [1] has as its target D(1A) dopamine receptor (Homo sapiens) (UniProt P21728). In words: Displacement of [3H][…] from human cloned dopamine D1 receptor. (In general: Loss of bound radioactivity is the signal in a displacement assay; it reports binding, not function.)
Data set [2] concerns the target Sodium-dependent noradrenaline transporter (Homo sapiens) (UniProt P23975). In words: Displacement of [3H]nisoxetine from human cloned NET.
The target in data set [3] is 5-hydroxytryptamine receptor 3A (Homo sapiens) (UniProt P46098). In words: Displacement of [3H]LY278584 from human cloned 5HT3 receptor.
Chain of 5-hydroxytryptamine receptor 3A (Homo sapiens) (P46098 whole entry): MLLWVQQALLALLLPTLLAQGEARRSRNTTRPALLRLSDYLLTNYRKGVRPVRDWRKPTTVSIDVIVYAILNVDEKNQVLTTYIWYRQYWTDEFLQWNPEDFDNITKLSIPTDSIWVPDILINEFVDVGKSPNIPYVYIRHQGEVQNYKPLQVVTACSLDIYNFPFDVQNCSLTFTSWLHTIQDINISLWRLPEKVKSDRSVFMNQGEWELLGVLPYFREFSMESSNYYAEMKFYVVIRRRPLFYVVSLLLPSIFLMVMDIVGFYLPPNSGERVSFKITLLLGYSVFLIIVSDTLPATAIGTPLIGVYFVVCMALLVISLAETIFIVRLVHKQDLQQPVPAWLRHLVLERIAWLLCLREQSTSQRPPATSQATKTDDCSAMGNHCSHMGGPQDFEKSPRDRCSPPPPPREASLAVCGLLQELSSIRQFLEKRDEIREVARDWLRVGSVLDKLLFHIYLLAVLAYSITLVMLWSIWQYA
Data set [4] concerns the target Histamine H2 receptor (Homo sapiens) (UniProt P25021). In words: Displacement of [3H]Tiotidine from human cloned histamine H2 receptor.
The target in data set [5] is Alpha-2A adrenergic receptor (Homo sapiens) (UniProt P08913). The data set can be described thus: Displacement of [3H]clonidine from human cloned adrenergic alpha-2a receptor.
Chain of Alpha-2A adrenergic receptor (Homo sapiens) (P08913 whole entry): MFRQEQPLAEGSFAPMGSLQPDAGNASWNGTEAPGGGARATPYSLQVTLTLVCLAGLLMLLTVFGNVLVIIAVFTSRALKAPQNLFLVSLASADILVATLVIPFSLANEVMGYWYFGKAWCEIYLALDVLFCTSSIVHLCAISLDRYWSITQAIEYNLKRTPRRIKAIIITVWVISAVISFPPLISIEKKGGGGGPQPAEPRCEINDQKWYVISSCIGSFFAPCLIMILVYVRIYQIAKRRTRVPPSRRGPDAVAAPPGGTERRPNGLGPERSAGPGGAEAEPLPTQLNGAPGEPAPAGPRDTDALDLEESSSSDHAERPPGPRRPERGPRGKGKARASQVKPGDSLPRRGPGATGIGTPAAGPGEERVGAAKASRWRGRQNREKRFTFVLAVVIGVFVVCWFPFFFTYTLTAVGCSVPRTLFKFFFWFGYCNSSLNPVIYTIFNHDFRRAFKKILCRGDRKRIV
The target of data set [6] is D(4) dopamine receptor (Homo sapiens) (UniProt P21917). In words: Displacement of [3H]N-methylspiperone from human cloned dopamine D4 receptor.
Data set [7] addresses Alpha-1A adrenergic receptor (Homo sapiens) (UniProt P35348). The data set can be described thus: Displacement of [3H]prazosin from human cloned adrenergic alpha1A receptor.
Data set [8] in a line: Biodistribution in iv dosed baboon heart by dynamic PET imaging analysis. Type of data set: ADME, organism-based. Particulars: papio anubis, in vivo; call rule not given here. Put shortly:
(§1)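 Female Papio anubis baboons; ketamine 10 mg/kg i.m. induction, then O2/N2O/isoflurane (1–4%). Radiotracer given through a radial arm vein catheter. Dynamic 3D PET over 90 min (55 frames), brain or torso in field of view. Regions of interest drawn on summed images give time-activity curves as decay-corrected %injected dose/cc.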

Data set [9] has as its target Muscarinic acetylcholine receptor M2 (Homo sapiens) (UniProt P08172). In words: Displacement of [3H]QNB from human cloned muscarinic M2 receptor.
Data set [10] deals with Muscarinic acetylcholine receptor M4 (Homo sapiens) (UniProt P08173). The data set can be described thus: Displacement of [3H]QNB from human cloned muscarinic M4 receptor.
For data set [11], the target named is Histamine H4 receptor (Homo sapiens) (UniProt Q9H3N8). In words: Displacement of [3H]histamine from human cloned histamine H4 receptor.
Data set [12] has as its target D(3) dopamine receptor (Rattus norvegicus) (UniProt P19020). In words: Displacement of [3H]N-methylspiperone from rat cloned dopamine D3 receptor.
In data set [13] the target is 5-hydroxytryptamine receptor 4 (Homo sapiens) (UniProt Q13639). The data set can be described thus: Binding affinity to human cloned 5HT4 receptor.
Chain of 5-hydroxytryptamine receptor 4 (Homo sapiens) (Q13639 whole entry): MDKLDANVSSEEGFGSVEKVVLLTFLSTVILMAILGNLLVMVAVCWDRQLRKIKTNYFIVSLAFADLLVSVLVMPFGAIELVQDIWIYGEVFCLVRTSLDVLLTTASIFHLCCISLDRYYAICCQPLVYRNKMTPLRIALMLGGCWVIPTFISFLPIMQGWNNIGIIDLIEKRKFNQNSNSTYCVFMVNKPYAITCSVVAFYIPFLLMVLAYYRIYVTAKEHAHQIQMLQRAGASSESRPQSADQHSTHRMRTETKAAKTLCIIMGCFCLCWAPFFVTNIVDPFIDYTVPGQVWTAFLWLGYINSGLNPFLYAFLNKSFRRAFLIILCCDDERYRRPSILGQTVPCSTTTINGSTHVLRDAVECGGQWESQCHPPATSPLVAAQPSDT
Data set [14] concerns the target Alpha-1B adrenergic receptor (Homo sapiens) (UniProt P35368). The data set can be described thus: Displacement of [3H]prazosin from human cloned adrenergic Alpha-1B receptor.
For data set [15], the target named is 5-hydroxytryptamine receptor 2C (Rattus norvegicus) (UniProt P08909). The data set can be described thus: Displacement of [3H]Mesulergine from rat cloned 5HT2C receptor.
Chain of 5-hydroxytryptamine receptor 2C (Rattus norvegicus) (P08909 whole entry): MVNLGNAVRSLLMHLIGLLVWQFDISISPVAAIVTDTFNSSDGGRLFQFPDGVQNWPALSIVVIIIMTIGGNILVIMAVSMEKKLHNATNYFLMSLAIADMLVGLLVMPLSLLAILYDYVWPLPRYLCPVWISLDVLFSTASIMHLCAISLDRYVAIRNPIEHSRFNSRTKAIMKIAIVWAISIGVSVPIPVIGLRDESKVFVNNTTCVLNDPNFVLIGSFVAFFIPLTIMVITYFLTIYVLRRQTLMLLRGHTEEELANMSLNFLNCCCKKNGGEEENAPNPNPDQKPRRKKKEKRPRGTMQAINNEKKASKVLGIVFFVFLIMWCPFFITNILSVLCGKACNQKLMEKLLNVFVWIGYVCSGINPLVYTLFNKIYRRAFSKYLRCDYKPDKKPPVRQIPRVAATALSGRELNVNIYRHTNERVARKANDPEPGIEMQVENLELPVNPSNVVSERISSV
For data set [16], the target named is 5-hydroxytryptamine receptor 1B (Homo sapiens) (UniProt P28222). The data set can be described thus: Displacement of [3H][…] from human cloned 5HT1B receptor.
Chain of 5-hydroxytryptamine receptor 1B (Homo sapiens) (P28222 whole entry): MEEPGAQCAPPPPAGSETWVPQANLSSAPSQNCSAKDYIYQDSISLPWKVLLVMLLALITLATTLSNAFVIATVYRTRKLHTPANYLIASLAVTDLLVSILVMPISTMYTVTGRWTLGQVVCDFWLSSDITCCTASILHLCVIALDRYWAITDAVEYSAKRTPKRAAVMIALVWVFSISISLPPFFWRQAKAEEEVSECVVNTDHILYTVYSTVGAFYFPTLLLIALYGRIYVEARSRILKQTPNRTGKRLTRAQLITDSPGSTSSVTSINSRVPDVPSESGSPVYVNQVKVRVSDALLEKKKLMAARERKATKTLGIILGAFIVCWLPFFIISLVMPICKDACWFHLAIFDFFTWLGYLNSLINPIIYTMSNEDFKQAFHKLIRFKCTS
The target of data set [17] is Alpha-2C adrenergic receptor (Homo sapiens) (UniProt P18825). The data set can be described thus: Displacement of [3H]clonidine from human cloned adrenergic alpha2c receptor.
Chain of Alpha-2C adrenergic receptor (Homo sapiens) (P18825 whole entry): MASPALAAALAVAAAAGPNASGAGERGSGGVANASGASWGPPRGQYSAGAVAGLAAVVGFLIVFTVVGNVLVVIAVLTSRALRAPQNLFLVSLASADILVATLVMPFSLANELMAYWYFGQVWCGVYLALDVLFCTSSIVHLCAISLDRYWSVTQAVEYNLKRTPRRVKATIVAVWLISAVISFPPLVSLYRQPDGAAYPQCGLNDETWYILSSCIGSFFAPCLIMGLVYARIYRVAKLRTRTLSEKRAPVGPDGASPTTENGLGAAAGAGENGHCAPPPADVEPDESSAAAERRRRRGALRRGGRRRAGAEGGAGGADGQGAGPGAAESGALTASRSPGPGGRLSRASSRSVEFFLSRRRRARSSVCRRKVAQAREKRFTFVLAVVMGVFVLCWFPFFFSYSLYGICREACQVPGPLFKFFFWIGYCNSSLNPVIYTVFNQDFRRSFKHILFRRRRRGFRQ
Data set [18] addresses D(2) dopamine receptor (Homo sapiens) (UniProt P14416). In words: Displacement of [3H]N-methylspiperone from human cloned dopamine D2 receptor.
Data set [19] has as its target Kappa-type opioid receptor (Rattus norvegicus) (UniProt P34975). The data set can be described thus: Displacement of [3H]U69593 from rat cloned kappa opioid receptor.
Data set [20] addresses 5-hydroxytryptamine receptor 2B (Homo sapiens) (UniProt P41595). In words: Displacement of [3H]LSD from human cloned 5HT2B receptor.
For data set [21], the target named is 5-hydroxytryptamine receptor 1A (Homo sapiens) (UniProt P08908). The data set can be described thus: Displacement of [3H]8-OH-DPAT from human cloned 5HT1A receptor.
Data set [22] deals with Prostaglandin E2 receptor EP3 subtype (Homo sapiens) (UniProt P43115). The data set can be described thus: Displacement of [3H]PGE2 from human cloned EP3 receptor.
Chain of Prostaglandin E2 receptor EP3 subtype (Homo sapiens) (P43115 whole entry): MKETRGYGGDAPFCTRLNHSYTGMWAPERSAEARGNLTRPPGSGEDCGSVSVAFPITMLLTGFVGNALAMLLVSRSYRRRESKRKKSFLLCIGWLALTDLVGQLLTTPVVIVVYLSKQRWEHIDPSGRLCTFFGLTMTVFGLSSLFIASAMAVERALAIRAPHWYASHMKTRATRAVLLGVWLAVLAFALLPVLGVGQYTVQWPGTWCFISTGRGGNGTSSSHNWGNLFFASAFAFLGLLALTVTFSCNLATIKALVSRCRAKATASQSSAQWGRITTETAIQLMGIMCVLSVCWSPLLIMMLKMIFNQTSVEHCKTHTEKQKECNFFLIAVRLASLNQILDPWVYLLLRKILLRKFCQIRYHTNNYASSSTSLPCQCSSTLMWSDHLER
Data set [23] has as its target Prostaglandin E2 receptor EP4 subtype (Homo sapiens) (UniProt P35408). In words: Displacement of [3H]PGE2 from human cloned EP4 receptor.
Data set [24] is described as follows: Biodistribution in iv dosed baboon heart by dynamic PET imaging analysis in presence of metergoline. The format is ADME, organism-based. Particulars: papio anubis, in vivo. Put shortly: (§2)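 Baboons anesthetized (ketamine i.m., then isoflurane/N2O/O2). […] Dynamic 3D PET for 90 min, brain or torso in view. Region time-activity curves as decay-corrected %ID/cc.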

Data set [25] addresses 5-hydroxytryptamine receptor 1E (Homo sapiens) (UniProt P28566). The data set can be described thus: Displacement of [3H]5-HT from human cloned 5HT1E receptor.
Data set [26] deals with Delta-type opioid receptor (Homo sapiens) (UniProt P41143). The data set can be described thus: Displacement of [3H]DADLE from human cloned delta opioid receptor.
Data set [27] addresses 5-hydroxytryptamine receptor 5A (Homo sapiens) (UniProt P47898). The data set can be described thus: Displacement of [3H]LSD from human cloned 5HT5A receptor.
Data set [28] has as its target 5-hydroxytryptamine receptor 1D (Homo sapiens) (UniProt P28221). In words: Displacement of [3H][…] from human cloned 5HT1D receptor.
The nature of data set [29]: Drug uptake in iv dosed baboon occipital cortex in presence of altanserin. Type of data set: ADME, organism-based. Particulars: papio anubis, in vivo. Put shortly: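 Baboon pretreated with altanserin 0.5 mg/kg, dissolved in 2% HCl in EtOH, diluted with saline to 30 mL, filter-sterilized (final pH ~5.5). Given 15 min before i.v. radiotracer. Anesthetized animal (ketamine, then isoflurane). 90-min dynamic 3D brain PET; region curves as decay-corrected %ID/cc.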

The nature of data set [30]: Plasma protein binding in baboon after 10 mins. The format is ADME, cell-free. Particulars: papio anubis, read-out: PPB. Put shortly: (§3)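 Radiotracer in saline added to pooled baboon plasma (from ≥4 animals). Mixed by inversion, incubated 10 min at room temperature. Total activity sampled. Plasma then centrifuged 10 min through a Centrifree ultrafiltration unit and filtrate counted. %unbound = filtrate activity ×100/total activity.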

The nature of data set [31]: Lipophilicity, log D of compound in phosphate buffer solution at pH 7.4. The format is physicochemical. Put shortly: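 Formulated radiotracer partitioned between octanol and phosphate buffer pH 7.4: vortexed 2 min, centrifuged 2 min. Octanol layer serially re-extracted with fresh buffer to give six sample sets, each phase well-counted. logD = log(decay-corrected octanol activity ×10/decay-corrected buffer activity) for each set.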

A short description of data set [32]: Fraction unbound in baboon plasma after 10 mins. Type of data set: ADME, cell-free. Particulars: papio anubis. Put shortly:
as §3

In a further data set the test system is Brain. The data set can be described thus: Biodistribution in iv dosed baboon brain after 2 to 10 mins by PET imaging analysis. Particulars: papio anubis, in vivo. Type of data set: ADME, organism-based. The gist of the method: as §1
A short description of data set [33]: Drug uptake in iv dosed baboon occipital cortex in presence of metergoline. Particulars: papio anubis, in vivo. The format is ADME, organism-based. The gist of the method:
as §2

A short description of data set [34]: Biodistribution in iv dosed baboon gall bladder by dynamic PET imaging analysis. Particulars: papio anubis, in vivo. Type of data set: ADME, organism-based. Put shortly: as §1
Data set [35] in a line: Drug uptake in iv dosed baboon frontal cortex in presence of metergoline. The format is ADME, organism-based. Particulars: papio anubis, in vivo. The gist of the method:
as §2

Data set [36] can be described thus: Drug uptake in iv dosed baboon occipital cortex in presence of citalopram. Particulars: papio anubis, in vivo. Type of data set: ADME, organism-based. Put shortly: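 Citalopram-HBr 5.0 mg/kg (as free base) in 10 mL saline, filter-sterilized, i.v. bolus 20 min before radiotracer in anesthetized baboons. 90-min dynamic 3D brain PET. Region time-activity curves as decay-corrected %ID/cc.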

Chain of Prostaglandin E2 receptor EP4 subtype (Homo sapiens) (P35408 whole entry): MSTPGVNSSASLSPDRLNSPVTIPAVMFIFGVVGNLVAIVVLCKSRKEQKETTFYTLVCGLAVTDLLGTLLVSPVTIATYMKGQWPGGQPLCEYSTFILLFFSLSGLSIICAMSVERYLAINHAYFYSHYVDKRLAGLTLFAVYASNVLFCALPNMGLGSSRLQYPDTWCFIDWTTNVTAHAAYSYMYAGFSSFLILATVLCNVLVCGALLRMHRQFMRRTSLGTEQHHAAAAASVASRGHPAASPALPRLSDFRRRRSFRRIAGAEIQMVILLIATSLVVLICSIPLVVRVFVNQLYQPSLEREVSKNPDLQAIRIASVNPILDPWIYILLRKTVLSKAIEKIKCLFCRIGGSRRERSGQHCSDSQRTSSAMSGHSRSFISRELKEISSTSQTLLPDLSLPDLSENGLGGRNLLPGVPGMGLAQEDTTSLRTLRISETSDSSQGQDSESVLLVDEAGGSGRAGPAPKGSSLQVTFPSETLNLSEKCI
Chain of 5-hydroxytryptamine receptor 1E (Homo sapiens) (P28566 whole entry): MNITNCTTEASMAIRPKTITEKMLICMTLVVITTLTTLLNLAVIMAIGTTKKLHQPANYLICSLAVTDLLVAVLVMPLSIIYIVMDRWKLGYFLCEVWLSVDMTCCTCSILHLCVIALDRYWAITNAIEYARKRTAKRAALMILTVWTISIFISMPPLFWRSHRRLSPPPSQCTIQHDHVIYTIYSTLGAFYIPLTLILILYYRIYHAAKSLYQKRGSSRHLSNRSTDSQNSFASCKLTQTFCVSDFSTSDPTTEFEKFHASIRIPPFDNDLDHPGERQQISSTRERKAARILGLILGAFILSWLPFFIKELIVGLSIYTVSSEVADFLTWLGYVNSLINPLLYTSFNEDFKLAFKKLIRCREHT
Chain of Histamine H2 receptor (Homo sapiens) (P25021 whole entry): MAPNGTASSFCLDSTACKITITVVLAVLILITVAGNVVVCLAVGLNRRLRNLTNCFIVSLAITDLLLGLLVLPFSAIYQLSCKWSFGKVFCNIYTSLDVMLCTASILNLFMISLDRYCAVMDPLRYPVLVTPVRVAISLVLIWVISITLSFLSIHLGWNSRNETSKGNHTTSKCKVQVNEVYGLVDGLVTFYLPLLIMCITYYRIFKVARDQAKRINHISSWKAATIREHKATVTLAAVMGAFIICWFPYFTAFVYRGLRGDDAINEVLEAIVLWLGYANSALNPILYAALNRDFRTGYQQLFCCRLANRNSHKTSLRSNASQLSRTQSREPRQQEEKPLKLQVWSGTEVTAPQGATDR
Chain of D(3) dopamine receptor (Rattus norvegicus) (P19020 whole entry): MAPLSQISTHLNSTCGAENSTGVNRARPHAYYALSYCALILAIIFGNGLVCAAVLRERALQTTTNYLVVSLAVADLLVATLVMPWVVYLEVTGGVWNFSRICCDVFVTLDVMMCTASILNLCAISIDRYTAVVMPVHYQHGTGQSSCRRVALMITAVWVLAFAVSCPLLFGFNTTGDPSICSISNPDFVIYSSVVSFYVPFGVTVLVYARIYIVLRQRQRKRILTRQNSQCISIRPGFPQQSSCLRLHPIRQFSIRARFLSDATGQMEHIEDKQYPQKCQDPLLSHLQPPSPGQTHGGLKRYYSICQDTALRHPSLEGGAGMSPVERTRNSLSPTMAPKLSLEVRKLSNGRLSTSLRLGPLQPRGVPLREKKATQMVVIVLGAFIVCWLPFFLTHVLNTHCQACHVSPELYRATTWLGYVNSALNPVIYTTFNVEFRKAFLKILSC

Consider `CN1C[C@H](CNC(=O)OCc2ccccc2)C[C@@H]2c3cccc4c3c(cn4C)C[C@H]21` [METERGOLINE], for which the Activity is 9 nM in data set [1]; 1130 nM in [2]; above 10 µM in data set [3]; 104 nM in data set [4]; 31 nM in [5]; 4.9 nM in data set [6]. Besides, the Activity was 30 nM in [7]; 17.7 nM in data set [9]; 36.9 nM in data set [10]; 12.7 nM in data set [11]; 14 nM in [12]; 1270 nM in data set [13]. For the same compound, the Activity was determined as 123 nM in data set [14]; 9.5 nM in data set [15]; 28 nM in data set [16]; 30 nM in [17]; 74 nM in [18]; 63.2 nM in [19]. Besides, the Activity in data set [20] came to 2.6 nM; in [21], 10 nM; in data set [22] it was 21.7 nM; in data set [23], 15.2 nM; in [25] it was 1660 nM; in [26], 18.9 nM. For the same compound, the Activity in [27] was found to be 562 nM; in data set [28] it was 0.9 nM. In addition, the Drug uptake entry in [8] and in data set [24] was “Active” throughout.
On to `CN1C[C@H](CN[11C](=O)OCc2ccccc2)C[C@@H]2c3cccc4c3c(cn4C)C[C@H]21` [[11C]-METERGOLINE], for which the Drug uptake result in [29] is “Not Active”; in the data set with Brain it was 0.01 %ID; in [33], “Not Active”; in [34] it was 0.3 %ID; in data set [35] it was “Not Active”; in data set [36] it was “Active”. Besides, the fraction unbound at 10 min in data set [30] is below 0.01. This compound also displayed a logD in data set [31] of 3.3. In addition, in data set [32], the Fu came out at 0.55%.

In general, logD refers to the decadic logarithm of the distribution of all forms, ionised or not, between an organic phase and buffer at a given pH. Read a low logD as a more hydrophilic compound.

Values taken from ChEMBL document CHEMBL1275246 (Bioorg Med Chem, 2010).
